Results from different studies.
Target: Ephrin type-A receptor 6 (EPHA6, Homo sapiens, UniProt Q9UF33)
One construct used (Q9UF33 1-1036): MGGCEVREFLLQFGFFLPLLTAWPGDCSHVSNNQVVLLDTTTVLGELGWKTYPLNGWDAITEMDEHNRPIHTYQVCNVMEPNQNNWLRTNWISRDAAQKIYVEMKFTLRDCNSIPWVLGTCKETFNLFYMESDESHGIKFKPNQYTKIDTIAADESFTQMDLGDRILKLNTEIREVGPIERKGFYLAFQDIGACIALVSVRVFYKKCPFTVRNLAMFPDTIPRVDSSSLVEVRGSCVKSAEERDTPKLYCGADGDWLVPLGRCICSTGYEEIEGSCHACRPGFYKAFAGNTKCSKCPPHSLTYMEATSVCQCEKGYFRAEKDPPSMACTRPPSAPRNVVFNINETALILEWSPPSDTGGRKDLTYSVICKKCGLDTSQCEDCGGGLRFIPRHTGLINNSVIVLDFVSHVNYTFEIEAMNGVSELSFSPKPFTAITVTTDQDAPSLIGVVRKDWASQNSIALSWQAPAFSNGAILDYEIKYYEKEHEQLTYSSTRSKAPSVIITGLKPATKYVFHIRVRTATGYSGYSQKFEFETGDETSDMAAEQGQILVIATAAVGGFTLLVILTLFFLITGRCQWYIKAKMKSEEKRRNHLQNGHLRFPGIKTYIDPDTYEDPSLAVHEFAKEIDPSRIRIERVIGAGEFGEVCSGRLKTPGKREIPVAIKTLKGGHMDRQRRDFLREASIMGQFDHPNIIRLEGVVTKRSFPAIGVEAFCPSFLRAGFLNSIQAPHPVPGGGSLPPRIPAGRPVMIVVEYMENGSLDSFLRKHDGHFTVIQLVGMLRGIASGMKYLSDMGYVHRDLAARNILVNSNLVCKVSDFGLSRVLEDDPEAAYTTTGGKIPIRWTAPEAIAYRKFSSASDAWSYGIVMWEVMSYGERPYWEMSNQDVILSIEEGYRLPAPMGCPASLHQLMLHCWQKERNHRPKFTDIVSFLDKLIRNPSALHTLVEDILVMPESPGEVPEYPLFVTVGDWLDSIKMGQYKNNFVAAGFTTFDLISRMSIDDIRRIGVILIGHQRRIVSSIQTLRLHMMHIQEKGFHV

| SMILES | read-out | action | method | concentration | measurement | result |
| --- | --- | --- | --- | --- | --- | --- |
| O=C(Nc1cnn(-c2csc(C(=O)NC3COC3)c2)c1)Nc1ccccc1Cl | enzyme activity | inhibitor |  | 5 µM | remaining activity | 99.5% |
| Oc1cccc(-c2nc(N3CCOCC3)c3oc4ncccc4c3n2)c1 | cell-free assay |  |  | 0.5 µM | remaining signal | 79% |
| Cc1sc(C(=O)NC2COC2)cc1-n1cc(NC(=O)Nc2c(F)cccc2Cl)cn1 | enzyme activity | inhibitor |  | 10 µM | remaining activity | 80.2% |
| CC(C)(C)c1nc2c(s1)c1nc(N)ncc1c1ccc(NS(=O)(=O)c3c(F)cccc3F)c(F)c12 | enzyme activity | inhibitor | radiometric | 1 µM | remaining activity | 99% |
| Nc1ncnc2occ(-c3ccc(NC(=O)Nc4cc(C(F)(F)F)ccc4F)cc3)c12 | cell-free assay |  |  | 20 µM | remaining signal | 0% |
| CC/C(=N\NC(=O)NCc1cccc(O)c1)c1ccc(O)c(C)c1O | enzyme activity | inhibitor |  | 0.1 µM | inhibition | 1.5% |
| CC(=O)Nc1c(C(C)=O)c(=O)n(C)c2nc(-c3ccc(Cl)cc3Cl)c(-c3ccc(Cl)cc3)cc12 | cell-free assay |  | competition with immobilised ligand | 1 µM | remaining binding | 100% |
| Cc1ccc(C(=O)Nc2ccc(CN3CCN(C)CC3)c(C(F)(F)F)c2)cc1C#Cc1cnc2cccnn12 | cell-free assay |  |  | 23.5 nM | remaining signal | 45% |
| CC(C)(O)[C@H]1CC[C@H](Nc2ccc3ncc(-c4cccc(C(F)(F)F)c4)n3n2)CC1 | enzyme activity | inhibitor |  | 1 µM | remaining activity | 91.1% |
| CS(=O)(=O)N1CCCC(NC(=O)[C@H](CCC2CCCCC2)NC(=O)c2ccc(CNC(=O)c3cnc4ccccn34)cc2)C1 (stereo partly shown) | cell-free assay |  | competition with immobilised ligand | 0.1 µM | remaining binding | 100% |
| CC(C)(C)c1nc(-c2cccc(NS(=O)(=O)c3c(F)cccc3F)c2F)c(-c2ccnc(N)n2)s1 | enzyme activity | inhibitor | radiometric | 1 µM | remaining activity | 72% |
| CNC(=O)c1cc(Oc2ccc(NC(=O)Nc3ccc(Cl)c(C(F)(F)F)c3)cc2)ccn1 | cell-free assay |  |  | 0.5 µM | remaining signal | 42% |
| N#Cc1ccc(Nc2ccc3[nH]c(=O)[nH]c3c2)c(Cl)c1 | cell-free assay |  | competition with immobilised ligand | 1 µM | remaining binding | 82% |
